Screens as filed in PubChem BioAssay.
Rows were chosen to be rich in hits. Some 1.8% of all compounds tested hit in one or more screens of this group.
ABHD4 inh: ABHD4 inhibitors, primary screen, biochemical, fluorescence polarization, mouse | purified mABHD4, FP-Rh probe fluorescence polarization | inhibition, % at 8.92 µM | actives 0.54% (n = 370,000);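 active = inhibition exceeding the mean over every tested compound plus 3 SD, cut at about 30% in these data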
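Assay system: mABHD4 protein; medium: HEPES pH 7.0, NaCl, Pluronic buffer; dosing: 8.92 µM, single dose; schedule: 45 min + 60 min at 25 °C; signal: FP readout, ex 525 nm / em 598 nm; read-out: normalized percent inhibition of probe labeling; repeats: single replicate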
HTRA1 inhibitor: HTRA1 serine protease inhibitors, primary screen, biochemical, fluorescence polarization, HTS. inhibition, % at 5.96 µM. actives 0.5% (n = 340,000). recombinant HTRA1, FP-rhodamine activity-based probe. Q92743; in the data active = inhibition above about 36%
DDE Tn7 FP inh: inhibitors of Tn7 peptide binding to fibrin DD(E), primary screen, biochemical, fluorescence polarization, human fibrin, Tn7 probe. FP displacement of FITC-Tn7 peptide from fibrin DD(E); 0% = median of compound wells per plate. inhibition, % at 8.3 µM. actives 0.13% (n = 370,000). AID 720508, 2013;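 active = inhibition above the mean of compounds falling within the control limits plus 3 SD of them, cut at about 14% in these data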
Target sequence (P02675 whole entry, looked up): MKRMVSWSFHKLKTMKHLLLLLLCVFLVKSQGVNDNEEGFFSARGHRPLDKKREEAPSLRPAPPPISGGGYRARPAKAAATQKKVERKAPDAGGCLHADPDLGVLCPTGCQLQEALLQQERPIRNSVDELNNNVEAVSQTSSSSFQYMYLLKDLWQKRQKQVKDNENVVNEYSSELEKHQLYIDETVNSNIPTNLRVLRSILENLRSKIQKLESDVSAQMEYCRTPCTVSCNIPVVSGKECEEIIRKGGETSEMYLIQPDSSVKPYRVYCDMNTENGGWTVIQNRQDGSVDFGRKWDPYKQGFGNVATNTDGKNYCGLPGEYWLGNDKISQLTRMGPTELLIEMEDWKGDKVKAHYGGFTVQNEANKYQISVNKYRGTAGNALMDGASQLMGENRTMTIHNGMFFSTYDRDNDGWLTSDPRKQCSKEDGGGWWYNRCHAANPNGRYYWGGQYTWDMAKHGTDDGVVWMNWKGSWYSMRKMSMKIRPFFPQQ
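Assay system: human fibrin DD(E) protein / Input: 2 µM fibrin DD(E) / Benchmarks: high control of 10 µM Aha-Tn7 peptide / Measured by: fluorescence polarization of the labelled Tn7 tracer / Medium: Tris buffer with calcium and detergent, pH 7.8 / Timing: 10 min compound pre-incubation, 3 h probe incubation at room temperature / Repeats: one replicate per compound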
TCR-CD3 inh: inhibitors of human TCR-CD3 interaction, primary screen, biochemical, fluorescence, TAMRA-labeled TCR probe; actives 0.37% (n = 360,000); T-cell receptor (TCR); inhibition, % at 9.4 µM; AID 651800, 2012;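 note: recombinant mutant TCR 2C K166C tagged with TAMRA read by polarization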
SIAE inh: human SIAE inhibitors, primary screen, biochemical, fluorescence polarization, FP-Rh probe, 1536-well HTS; SIAE FP-Rh probe binding; inhibition, % at 9.66 µM; actives 0.69% (n = 370,000);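 active = inhibition above a cutoff: mean of compounds within the control limits plus 3 SD of those, cut at about 17% in these data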
DDE Tn6 FP inh: inhibitors of Tn6 peptide binding to fibrin DD(E), primary screen, biochemical, fluorescence polarization, human fibrin, Tn6 probe; Fibrin DD(E) TRITC-Tn6 fluorescence polarization displacement; inhibition, % at 8.3 µM; actives 0.21% (n = 370,000); AID 720509, 2013;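 active = inhibition above a per-campaign cutoff: mean of compounds within control limits plus 3 SD, cut at about 15% in these data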
HTRA1 conf: HTRA1 protease inhibitors, retest, confirmation, biochemical, fluorescence polarization. shares compounds with HTRA1 inhibitor. recombinant HTRA1, FP-rhodamine activity-based probe. inhibition, % at 5.96 µM. actives 66% (n = 1,600);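 active = mean inhibition over three repeats above a set limit taken from the earlier primary screen, cut at about 37% in these data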;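 note: inhibitors block probe binding so polarization drops and inhibition rises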
BSA probe FL: compounds interfering with TAMRA-BSA probe, counter-screen for TCR-CD3 interaction inhibitor project, biochemical, fluorescence, TAMRA-labeled BSA. TAMRA-labeled BSA probe fluorescence counterscreen. actives 10% (n = 1,200). inhibition, % at 9.4 µM. AID 652035, 2013. shares compounds with TCR-CD3 inh; in the data active = inhibition above about 23%
TCR-CD3 conf: TCR-CD3 interaction inhibitors, retest, confirmation, biochemical, fluorescence, TAMRA-labeled TCR probe | shares compounds with TCR-CD3 inh | TAMRA-labeled TCR probe fluorescence binding assay | inhibition, % at 9.4 µM | actives 48% (n = 1,200) | AID 652036, 2013
DDE Tn6 FP ctr: counter-screen for inhibitors of Tn6 peptide binding to fibrin DD(E). shares compounds with DDE Tn6 FP inh. TRITC-Tn6 fluorescence polarization displacement; 0% = median of compound wells, not DMSO. inhibition, % at 8.3 µM. AID 720621. actives 2% (n = 680);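 active = inhibition above the mean of test compounds lying between the control limits plus 3 SD of those, cut at about 14% in these data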
Tn6 DDE conf: inhibitors of Tn6 peptide binding to fibrin DD(E), confirmation, biochemical, fluorescence polarization, human fibrin, Tn6 probe; inhibition, % at 8.3 µM; AID 720631, 2013; actives 10% (n = 680); shares compounds with DDE Tn6 FP inh; FP displacement of TRITC-Tn6 peptide from DD(E); 0% = per-plate median of test wells;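 active = inhibition above the mean of compounds lying within the control limits plus 3 SD, cut at about 16% in these data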
mABHD4 conf: ABHD4 inhibitors, retest, confirmation, biochemical, fluorescence polarization, mouse | shares compounds with ABHD4 inh | purified mABHD4, FP-Rh probe fluorescence polarization | inhibition, % at 8.92 µM | actives 55% (n = 1,800) | AID 720658, 2013;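 active = mean inhibition across replicates above the hit cutoff set in the primary screen, cut at about 30% in these data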
SIAE inh conf: human SIAE inhibitors, retest, confirmation, biochemical, fluorescence polarization, FP-Rh probe, triplicate; shares compounds with SIAE inh; SIAE FP-Rh activity-based probe; inhibition, % at 9.66 µM; actives 13% (n = 2,300); AID 1117263, 2014;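 active = mean inhibition of the replicates above the hit cutoff set in the primary screen, cut at about 17% in these data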;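 note: inhibitors lower polarization as more probe stays unbound to SIAE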
A number is an active result. Cut-off read from the data, not from the text of the source, unless noted: active = inhibition above about 19%; inactive = the rest.

`CCOC(=O)C1CCN(C(=O)C(Cc2ccc3c(c2)OCO3)NC(C)=O)CC1` (configuration not stated) gave ABHD4 inh inactive, DDE Tn7 FP inh inactive, SIAE inh inactive and DDE Tn6 FP inh inactive.
For O=C(Nc1nc(Cc2ccccc2)c(-c2ccccc2)n1Cc1ccccc1)c1ccccc1 the results were ABHD4 inh inactive, DDE Tn7 FP inh inactive, SIAE inh inactive and DDE Tn6 FP inh inactive.
`N#C/C(=C\c1ccc(O)c(O)c1)C(=O)Nc1cccc2ncccc12` gave ABHD4 inh inactive, HTRA1 inhibitor 52.0, DDE Tn7 FP inh inactive, TCR-CD3 inh 72.1, SIAE inh 29.1, DDE Tn6 FP inh inactive, HTRA1 conf 39.3, BSA probe FL inactive, TCR-CD3 conf 60.1 and SIAE inh conf inactive.
For CN(C)c1ccc(N/C=C/C(=O)C(C)(C)C)cc1 the results were ABHD4 inh inactive, HTRA1 inhibitor 58.5, DDE Tn7 FP inh inactive, TCR-CD3 inh inactive, SIAE inh 17.4, DDE Tn6 FP inh inactive, HTRA1 conf inactive and SIAE inh conf inactive.
Screening COC(=O)[C@]12C[C@H](CC(=O)NCc3ccc(OC)c(OC)c3)C(=O)N(Cc3ccc(Cl)cc3Cl)C1=C[C@H](COCc1ccccc1)O[C@@H]2C returned ABHD4 inh inactive, DDE Tn7 FP inh inactive, SIAE inh inactive and DDE Tn6 FP inh inactive.
`Cc1cc2ccccn2c1C(=O)c1ccc(F)cc1` gave ABHD4 inh inactive, HTRA1 inhibitor inactive, DDE Tn7 FP inh inactive, TCR-CD3 inh inactive, SIAE inh inactive and DDE Tn6 FP inh inactive.
For Nc1cc(N)cc(-c2nc3ccccc3[nH]2)c1 the results were ABHD4 inh inactive, HTRA1 inhibitor 46.8, DDE Tn7 FP inh inactive, TCR-CD3 inh inactive, SIAE inh 31.2, DDE Tn6 FP inh inactive, HTRA1 conf inactive and SIAE inh conf inactive.
`CC(CCN1CCC(C(O)(c2ccccc2)c2ccccc2)CC1)Oc1cccc(Cl)c1` (configuration not stated) gave ABHD4 inh inactive, DDE Tn7 FP inh inactive, SIAE inh inactive and DDE Tn6 FP inh inactive.
For O=S(=O)(c1ccc(F)cc1)N1CN(Cc2ccco2)c2nc3ccccc3nc21 the results were ABHD4 inh 45.5, HTRA1 inhibitor 45.9, DDE Tn7 FP inh inactive, TCR-CD3 inh 45.7, SIAE inh 33.6, DDE Tn6 FP inh 36.3, HTRA1 conf inactive, BSA probe FL inactive, TCR-CD3 conf inactive, DDE Tn6 FP ctr inactive, Tn6 DDE conf inactive, mABHD4 conf inactive and SIAE inh conf inactive.
`Nc1[nH]c(C(=O)c2ccccc2)c(-c2ccc(Br)cc2)c1C(=O)NCCc1c[nH]c2ccccc12` gave ABHD4 inh inactive, DDE Tn7 FP inh inactive, TCR-CD3 inh inactive, SIAE inh inactive and DDE Tn6 FP inh inactive.
CCCCC(=Nc1ccc(N)cc1)C1=C(O)C(C(=O)OC)C(C)(C)CC1=O (configuration not stated) was read as ABHD4 inh 71.5, HTRA1 inhibitor 63.9, DDE Tn7 FP inh inactive, TCR-CD3 inh 49.6, SIAE inh 44.4, DDE Tn6 FP inh 120.6, HTRA1 conf inactive, BSA probe FL inactive, TCR-CD3 conf inactive, DDE Tn6 FP ctr inactive, Tn6 DDE conf inactive, mABHD4 conf inactive and SIAE inh conf inactive.
For COC(=O)c1ccccc1NC(=O)NCC1CCN(Cc2ccc(OC)cc2)CC1 the results were ABHD4 inh inactive, DDE Tn7 FP inh inactive, SIAE inh inactive and DDE Tn6 FP inh inactive.
For CCCn1cnc2cc(NCc3ccccn3)ccc21 the results were ABHD4 inh inactive, HTRA1 inhibitor inactive, DDE Tn7 FP inh inactive, TCR-CD3 inh inactive, SIAE inh inactive and DDE Tn6 FP inh inactive.
For Cc1cc(C)c(Nc2cc(S(=O)(=O)O)c(N)c3c2C(=O)c2ccccc2C3=O)c(C)c1 the results were ABHD4 inh 77.2, HTRA1 inhibitor 66.0, DDE Tn7 FP inh inactive, TCR-CD3 inh inactive, SIAE inh 35.3, DDE Tn6 FP inh inactive, HTRA1 conf 67.0, mABHD4 conf 109.7 and SIAE inh conf 29.3.
Screening COCCNc1nc(Oc2ccc(NC(C)=O)cc2)c2sc(-c3ccccc3)cc2n1 returned ABHD4 inh inactive, DDE Tn7 FP inh inactive, TCR-CD3 inh inactive, SIAE inh inactive and DDE Tn6 FP inh inactive.
Screening CC(C)(C)OC(=O)NCc1cc(F)ccc1/C=C/S(=O)(=O)NCc1ccccc1 returned ABHD4 inh inactive, DDE Tn7 FP inh inactive, SIAE inh inactive and DDE Tn6 FP inh inactive.
